Experimental data as given in ChEMBL document CHEMBL5113504, “Discovery of potent benzoxaborole inhibitors against SARS-CoV-2 main and dengue virus proteases” (Eur J Med Chem, 2022).
Calls of active or inactive are those of the source. The calls are words filed in the database; no cut-off is given here.

Key:
dengue virus type 2 = test: Antiviral activity against Dengue virus serotype 2 infected in Huh-7 cells assessed as reduction in virus titer at 12.5 uM incubated for 48 hrs followed by infection of Vero E6 cells with supernatant and measured after 7 days by crystal violet staining based analysis relative to control; type: functional; design: scale not given: the % may be the effect or the level left; conditions: time 9 day
Summary of the method: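 Huh-7 cells (1×10^4/well, overnight) infected with DENV-2 at MOI 1 for 2 h, medium changed, compound added; 48 h, triplicate supernatants pooled. Titer by plaque assay: Vero E6 infected 1 h with 10^-1 to 10^-6 dilutions, plaque medium 7 days, formaldehyde-fixed, crystal violet stained, plaques counted.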

Genome polyprotein [1] = target: T1, Genome polyprotein (dengue virus type 2, UniProt P29990); test: Inhibition of full length DENV2 NS2B-NS3 protease in human HeLa cells expressing luciferase reporter gene incubated for 24 hrs by luminescence analysis; type: cell-based
Summary of the method: (§1)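 Stable DENV2pro reporter HeLa cells seeded at 2×10^4 per well and dosed immediately; 24 h at 37 °C, lysed 15 min, coelenterazine (2.75 μM in PBS) injected, luminescence read 5 s. Triplicates; % inhibition vs untreated cells; EC50 by 4-parameter fit with cell-free background subtraction.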

[2] = target: Replicase polyprotein 1ab (Severe acute respiratory syndrome coronavirus 2) (UniProt P0DTD1); test: […] inhibition of C-terminal His tagged SARS CoV-2 main protease transfected in Escherichia coli BL21 (DE3) assessed as decrease in Vmax with constant Km using varying concentrations of 2-Abz-Ser-AlaVal-Leu-Gln-Ser-Gly-Tyr(3-NO2)-Arg-OH as substrate by Michaelis-Menten analysis
HeLa [3] = test: Cytotoxicity against human HeLa cells expressing renilla luciferase reporter construct assessed as reduction in cell viability at 12.5 uM by luciferase based analysis; type: toxicity
[4] = target: T2, Replicase polyprotein 1ab (Severe acute respiratory syndrome coronavirus 2, UniProt P0DTD1); test: Chemical stability of the compound in SARS-CoV-2 main protease assay buffer assessed as SARS-CoV-2 main protease-mediated amide bond cleavage at 100 uM measured after 8 hrs by HPLC based UV-Vis analysis; type: ADME; conditions: severe acute respiratory syndrome coronavirus 2, buffer
Summary of the method: (§2)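 Compound incubated with isolated protease (SARS-CoV-2 Mpro or DENV-2 protease) in that enzyme's assay buffer for 8 h; remaining compound quantified by HPLC with UV/Vis detection (peak AUC).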

[5] = Permeability of compound in PBS at pH 7.4 measured after 5 hrs by HPLC-UV based PAMPA assay; type: ADME; conditions: pH 7.4, 5 h
[6] = target: T2, Replicase polyprotein 1ab; test: (§3) Inhibition of C-terminal His tagged SARS CoV-2 main protease transfected in Escherichia coli BL21 (DE3) using 2-Abz-Ser-AlaVal-Leu-Gln-Ser-Gly-Tyr(3-NO2)-Arg-OH as substrate preincubated for 15 mins followed by substrate addition and measured after 15 mins by FRET assay
[7] = target: Genome polyprotein (dengue virus type 2) (UniProt P29990); test: Inhibition of full length DENV2 NS2B-NS3 protease in human HeLa cells expressing luciferase reporter gene at 12.5 uM incubated for 24 hrs by luminescence analysis relative to control; type: cell-based; summary of the method: as §1
[8] = target: Replicase polyprotein 1ab (Severe acute respiratory syndrome coronavirus 2) (UniProt P0DTD1); test: Reversible inhibition of C-terminal His tagged SARS CoV-2 main protease transfected in Escherichia coli BL21 (DE3) at 100 uM preincubated for 2 hrs followed by dilution to 3 uM and substrate addition measured after 15 mins by fluorimetric assay; conditions: time 135.0 min
Huh-7 = test: Cytotoxicity against human Huh-7 cells infected with Dengue virus serotype 2 assessed as reduction in cell viability by celltiter-blue assay; type: toxicity, cell-based
Summary of the method: (§4)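 CellTiter-Blue viability in HeLa reporter cells or Huh-7 cells, on plates run in parallel with the reporter or titer-reduction assay under the same treatment; each concentration in triplicate.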

[9] = target: Replicase polyprotein 1ab (Severe acute respiratory syndrome coronavirus 2) (UniProt P0DTD1); test: Inhibition of C-terminal His tagged SARS CoV-2 main protease transfected in Escherichia coli BL21 (DE3) using 2-Abz-Ser-AlaVal-Leu-Gln-Ser-Gly-Tyr(3-NO2)-Arg-OH as substrate at 50 uM preincubated for 15 mins followed by substrate addition and measured after 15 mins by FRET assay relative to control; conditions: time 30.0 min
HeLa [10] = test: Cytotoxicity against human HeLa cells expressing luciferase-based DENV-2 protease reporter system assessed as reduction in cell viability by celltiter-blue assay; type: toxicity; summary of the method: as §4
[11] = target: Replicase polyprotein 1ab (Severe acute respiratory syndrome coronavirus 2) (UniProt P0DTD1); test: Inhibition of C-terminal His tagged SARS CoV-2 main protease transfected in Escherichia coli BL21 (DE3) at 50 uM incubated in presence of DTT
Summary of the method: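 Mpro fluorogenic inhibition assay repeated with 1 mM DTT added to the assay buffer.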

Genome polyprotein [12] = target: T1, Genome polyprotein; test: Chemical stability of the compound in DENV2 NS2B-NS3 protease assay buffer assessed as DENV2 NS2B-NS3 protease-mediated amide bond cleavage by measuring reduction in AUC at 100 uM measured after 8 hrs by HPLC analysis; type: ADME; conditions: dengue virus type 2, buffer; summary of the method: as §2
[13] = target: Replicase polyprotein 1ab (Severe acute respiratory syndrome coronavirus 2) (UniProt P0DTD1); test: as §3, with “Potency index, ratio of boceprevir IC50 to test compound IC50 for inhibition” for “Inhibition”; conditions: time 30.0 min
[14] = target: T2, Replicase polyprotein 1ab; test: Inhibition of C-terminal His tagged SARS CoV-2 main protease transfected in Escherichia coli BL21 (DE3) assessed as inhibition constant by Michaelis-Menten analysis
Trypsin = Trypsin (Homo sapiens, UniProt P07477+P07478+P35030); test: Inhibition of trypsin (unknown origin) using Boc-Val-Pro-Arg-AMC as substrate assessed as enzymatic cleavage preincubated for 15 mins followed by substrate addition and measured after 15 mins by Continuous fluorimetric assay; type: protein assay

SMILES: O=C(Nc1ccc2c(c1)B(O)OC2)c1cccc(OCc2ccccc2)c1
- Activity (dengue virus type 2): 67.4%
- EC50 (Genome polyprotein [1]): 2.4 µM
- inhibition [2]: Active
- Activity (HeLa [3]): Non-Toxic
- Stability [4]: Stable
- permeability [5]: Permeable
- IC50 [6]: 6.1 µM
- inhibition [7]: 81.2%
- inhibition [8]: Active
- Activity (Huh-7): Non-Toxic
- inhibition [9]: 99.6%
- CC50 (HeLa [10]): 55.2 µM
- inhibition [11]: Active
- Stability (Genome polyprotein [12]): Stable
- Ratio IC50 [13]: 3
- Ki [14]: 6.2 µM

SMILES: N=C(N)Nc1ccc(C(=O)Nc2ccc3c(c2)B(O)OC3)cc1
- Activity (HeLa [3]): Non-Toxic
- Stability [4]: Stable
- IC50 [6]: 13.9 µM
- inhibition [7]: 23%
- IC50 (Trypsin): 61.4 µM
- inhibition [9]: 87.4%
- CC50 (HeLa [10]): > 200 µM
- inhibition [11]: Active
